Columns and labels:
[1] = target: T1, Estrogen receptor (Homo sapiens, UniProt P03372); assay: Displacement of fluorescent labelled fluormone ES2 from human recombinant GST tagged ER alpha LBD ( 282 to 595 residues) expressed in baculovirus infected insect cells incubate for 20 mins measured after 1 hr by TR-FRET Lanthascreen assay
T1 sequence (P03372 whole entry): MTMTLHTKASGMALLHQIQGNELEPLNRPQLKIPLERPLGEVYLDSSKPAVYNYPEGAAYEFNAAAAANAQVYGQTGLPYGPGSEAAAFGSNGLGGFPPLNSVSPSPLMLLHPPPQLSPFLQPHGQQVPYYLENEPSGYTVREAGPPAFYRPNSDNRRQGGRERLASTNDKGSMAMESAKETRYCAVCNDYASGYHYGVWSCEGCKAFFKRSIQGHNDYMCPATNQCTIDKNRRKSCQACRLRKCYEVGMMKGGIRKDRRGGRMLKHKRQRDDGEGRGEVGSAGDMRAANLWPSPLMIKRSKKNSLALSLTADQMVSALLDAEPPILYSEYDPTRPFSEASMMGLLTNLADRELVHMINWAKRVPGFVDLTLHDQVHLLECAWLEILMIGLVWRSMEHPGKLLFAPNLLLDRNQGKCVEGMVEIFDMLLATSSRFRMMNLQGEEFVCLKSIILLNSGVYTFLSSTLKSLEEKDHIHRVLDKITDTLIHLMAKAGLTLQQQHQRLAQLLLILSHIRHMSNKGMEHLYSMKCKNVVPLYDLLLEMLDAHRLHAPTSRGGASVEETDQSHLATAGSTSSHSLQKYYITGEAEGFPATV
Outline: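 ER binding was reported as n ≥ 2 determinations, with SEM within 0.3 log units.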

[2] = target: T1, Estrogen receptor; assay: Induction of ERalpha degradation in human MCF7 cells incubated for 18 to 22 hrs by immuno-fluorescence assay; type: cell-based
[3] = target: T2, Estrogen receptor (Homo sapiens) (UniProt P03372); assay: Induction of ERalpha degradation in human MCF7 cells at 0.1 uM incubated for 18 to 22 hrs immuno-fluorescence assay relative to control; type: cell-based
T2 sequence (whole entry): T1 sequence (P03372 whole entry)

[4] = Lipophilicity, log D of compound at pH 7.4 by shake-flask method; type: physicochemical; settings: buffer
Outline: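 logD at pH 7.4 was measured by the shake-flask method.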

[5] = Fraction unbound in human plasma by equilibrium dialysis method; type: ADME, cell-free
Outline: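 Binding was measured by equilibrium dialysis in 10% human plasma, with compound added from a DMSO stock.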

[6] = Intrinsic clearance in rat hepatocytes assessed rate of metabolism per 10^6 cells; type: ADME, cell-based, Hepatocyte; settings: read-out: CLH
Outline: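 Compound from a DMSO stock was incubated with isolated rat hepatocytes diluted to 1 × 10^6 cells/mL. Rate of metabolism is expressed in μL/min/10^6 cells.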

[7] = Intrinsic clearance in human microsome assessed as rate of metabolism; type: ADME; settings: microsomes
Outline: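 Compound from a DMSO stock was incubated with human liver microsomes. Rate of metabolism is expressed in μL/min/mg.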

[8] = Efflux ratio of intrinsic permeability from basolateral to apical side over apical to basolateral side in human Caco2 cells at 7.4:7.4 apical: basolateral pH at 10 uM; type: ADME, cell-based; settings: Caco-2, pH 7.4
[9] = target: T2, Estrogen receptor (Homo sapiens); assay: Induction of ERalpha degradation in human MCF7 cells at 0.1 uM incubated for 18 to 22 hrs Western blot analysis relative to fulvestrant; type: cell-based
Outline: (§1)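 Western blot read-out of ERα protein loss in MCF-7 and CAMA-1 breast cancer cells treated with compound at 0.1 μM. Degradation expressed as percentage relative to fulvestrant.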

[10] = target: T2, Estrogen receptor (Homo sapiens); assay: Induction of ERalpha degradation in human CAMA-1 cells at 0.1 uM incubated for 18 to 22 hrs Western blot assay relative to fulvestrant; type: cell-based; outline: as §1
[11] = Clearance in rat plasma at 0.5 mg/kg, iv and 1 mg/kg, po; type: ADME, organism-based
Outline: (§2)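 Rats were given 0.5 mg/kg IV in 5% DMSO:95% hydroxylpropyl β-cyclodextrin or 10% DMA:90% Captisol, and 1 mg/kg orally as a 0.1% HMPC/tween suspension or a 10% DMSO:90% cyclodextrin solution. Plasma clearance, Vdss and half-life came from the IV arm; AUC came from the oral arm; bioavailability F (%) was also reported.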

[12] = Volume of distribution at steady state in rat at 0.5 mg/kg or 1 mg/kg, […]; type: ADME, organism-based; settings: in vivo
[13] = Half-life in rat at 0.5 mg/kg, iv; type: ADME, organism-based; settings: in vivo; outline: as §2
[14] = AUC in rat at 1 mg/kg, po; type: ADME, organism-based; design: dose 1 mg/kg; settings: in vivo; outline: as §2
[15] = Oral bioavailability in rat at 1 mg/kg; type: ADME, organism-based; settings: in vivo; outline: as §2

Structure (SMILES)	IC50 [1]	IC50 [2]	Activity [3]	logD [4]	fraction unbound [5]	hepatocyte CLint [6]	microsomal CLint [7]	efflux ratio at 10 µM [8]	Activity [9]	Activity [10]	clearance [11]	Vdss [12]	half-life [13]	AUC [14]	bioavailability [15]
COc1cc2[nH]ncc2c2c1[C@@H](c1ccc(NC3CN(CCCF)C3)cn1)N(CC(F)(F)F)[C@H](C)C2	501 nM	2.51 nM	40%	2.4	0.32	6 µL/min/1e6 cells	26 µL/min/mg								
C[C@@H]1Cc2c(c(F)cc3[nH]ncc23)[C@@H](c2ccc(NC3CN(CCCF)C3)cn2)N1CC(F)(F)F	15.8 nM	5.01 nM	95%	2.7	0.19	11 µL/min/1e6 cells	8 µL/min/mg								
C[C@@H]1Cc2c(ccc3[nH]ncc23)[C@@H](c2ccc(NC3CN(CCCF)C3)cn2)N1CC(F)F			99%				28 µL/min/mg								
FCCCN1CC(Nc2ccc([C@@H]3c4ccc5[nH]ncc5c4C[C@@H](C(F)F)N3CC(F)F)nc2)C1			97%		0.28	32 µL/min/1e6 cells	34 µL/min/mg								
C[C@@H]1Cc2c(cc(F)c3[nH]ncc23)[C@@H](c2ccc(NC3CN(CCCF)C3)cn2)N1CC(F)(F)F	0.501 nM	0.2 nM	98%	3.2	0.14	20 µL/min/1e6 cells	19 µL/min/mg								
C[C@@H]1Cc2c(ccc3[nH]nc(F)c23)[C@@H](c2ccc(NC3CN(CCCF)C3)c(F)n2)N1CC(F)(F)F	1 nM	0.0501 nM	99%		0.068	10 µL/min/1e6 cells	44 µL/min/mg								
C[C@@H]1Cc2c(ccc3[nH]ncc23)[C@@H](c2ncc(NC3CN(CCCF)C3)cc2F)N1CC(F)(F)F	2 nM	0.251 nM	98%	3	0.16	24 µL/min/1e6 cells	19 µL/min/mg	7	96%	98%					
C[C@@H]1Cc2c(ccc3[nH]ncc23)[C@@H](c2ccc(NC3CN(CCCF)C3)c(F)n2)N1CC(F)(F)F			98%	3	0.16	36 µL/min/1e6 cells	20 µL/min/mg				65 mL/min/kg	7.7 L/kg	1.9 h	0.22 µM·h	34%
C[C@@H]1Cc2c(ccc3[nH]ncc23)[C@@H](c2ncc(NC3CN(CCCF)C3)cc2F)N1CC(F)(F)CF			98%			55 µL/min/1e6 cells	26 µL/min/mg								
C[C@@H]1Cc2c(c(O)cc3[nH]ncc23)[C@@H](c2ccc(NC3CN(CCCF)C3)cn2)N1CC(F)(F)F	39.8 nM	126 nM	> 80%	2.3		11 µL/min/1e6 cells	5 µL/min/mg								
C[C@@H]1Cc2c(ccc3[nH]ncc23)[C@@H](c2ccc(NC3CN(CCCF)C3)cn2)N1CC(F)(F)F [CAMIZESTRANT]			99%	2.9			12 µL/min/mg		95%	98%					
C[C@@H]1Cc2c(ccc3[nH]nc(F)c23)[C@@H](c2ncc(NC3CN(CCCF)C3)cc2F)N1CC(F)(F)F	1.26 nM		99%		0.054	10 µL/min/1e6 cells	34 µL/min/mg	1.4			24 mL/min/kg	17 L/kg	9.6 h	0.76 µM·h	60%

Reference: ChEMBL document CHEMBL4725497, “Addition of Fluorine and a Late-Stage Functionalization (LSF) of the Oral SERD AZD9833” (ACS Med Chem Lett, 2020)
